# Measurements published in ChEMBL document CHEMBL2057186, “Application of the bicyclo[1.1.1]pentane motif as a nonclassical phenyl ring bioisostere in the design of a potent and orally active γ-secretase inhibitor” (J Med Chem, 2012).
# Assays:
# [1] = Apparent permeability from apical to basal side of dog RRCK cells; assay type: ADME, cell-based, Canis lupus familiaris, MDCKII-LE; conditions: MDCK
# Method in brief: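 Absorptive (A to B) permeability was measured in RRCK cells, a Madin–Darby canine kidney subline isolated for low transporter activity. It estimates intrinsic passive permeability.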
# Gamma-secretase = assay: Inhibition of gamma secretase-mediated amyloid beta42 production in human H4 cells expressing human wild-type APP
# Homo sapiens = species on record: Homo sapiens; assay: Selectivity for human gamma-seretase over notch signalling protein
# [2] = Kinetic solubility of the solubility of the compound at pH 6.5; assay type: physicochemical; conditions: buffer, read-out: Kinetic_solubility
# Method in brief: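 Kinetic solubility was measured in aqueous buffer at pH 6.5.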
# P-gp = assay: Efflux ratio of apparent permeability from basal to apical side to apical to basal side of MDCK cells expressing human P-gp; assay type: ADME, cell-based, Canis lupus familiaris; conditions: dog, MDCK-MDR1
# Method in brief: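 Monolayers were MDCK cells transfected with the human P-glycoprotein (MDR1) gene. Permeability was measured basolateral-to-apical and apical-to-basolateral, and the BA/AB ratio was reported.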
SMILES,Papp A→B [1] [×10⁻⁶ cm/s],IC50 (Gamma-secretase) [nM],Selectivity Index (Homo sapiens),solubility kinetic [2] [µM],efflux ratio (P-gp)
NC(=O)[C@@H](CCC(F)(F)F)N(CCCc1ncon1)S(=O)(=O)c1ccc(Cl)cc1,31.3,12.1,,,
NC(=O)[C@@H](CCC(F)(F)F)N(CCc1ncon1)S(=O)(=O)c1ccc(Cl)cc1,29.6,24.4,,,
N#CC12CC(CN([C@H](CCC(F)(F)F)C(N)=O)S(=O)(=O)c3ccc(Cl)cc3)(C1)C2,30.2,0.99,467,272,2.04
N#C[C@H]1C[C@@H](CN([C@H](CCC(F)(F)F)C(N)=O)S(=O)(=O)c2ccc(Cl)cc2)C1,24.1,4.77,,,
N#Cc1ccc(CN([C@H](CCC(F)(F)F)C(N)=O)S(=O)(=O)c2ccc(Cl)cc2)cc1,19.7,1.04,570,44.5,2.05
N#CCCCN([C@H](CCC(F)(F)F)C(N)=O)S(=O)(=O)c1ccc(Cl)cc1,27.6,87.1,,,
C[C@]1(C#N)C[C@H](CN([C@H](CCC(F)(F)F)C(N)=O)S(=O)(=O)c2ccc(Cl)cc2)C1,21.8,58.7,,,
N#C[C@H]1CC[C@H](CN([C@H](CCC(F)(F)F)C(N)=O)S(=O)(=O)c2ccc(Cl)cc2)CC1 (stereo in doubt; 21),15.7,2.75,,,
N#C[C@H]1C[C@@H]1CN([C@H](CCC(F)(F)F)C(N)=O)S(=O)(=O)c1ccc(Cl)cc1,21.5,6.92,,,
N#CC1(CN([C@H](CCC(F)(F)F)C(N)=O)S(=O)(=O)c2ccc(Cl)cc2)CC1,29.9,9.6,,,
